Test results published in ChEMBL document CHEMBL3272012, “5-(Tetradecyloxy)-2-furancarboxylic acid and related hypolipidemic fatty acid-like alkyloxyarylcarboxylic acids” (J Med Chem, 1977).
Blank lines part the entries; values can stand above or below the compound they belong to.

Tests used:
Rattus norvegicus [1] = assay: Hypolipidemic activity in Wistar rat assessed as reduction in plasma triglyceride level at 533 umol/kg/day administered through diet for 4 days; assay type: functional; settings: 96 h
Rattus norvegicus [2] = assay: Hypolipidemic activity in Wistar rat assessed as reduction in plasma cholesterol level at 533 umol/kg/day administered through diet for 4 days; assay type: functional; settings: 96 h
Outline: (§1)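 Young male Wistar rats, 170-190 g initial weight, groups of six, given compound mixed thoroughly into Purina Lab Chow ad libitum for 4 or 10 days as stated. Daily dose calculated from food consumption and body weight. Bled by cardiac puncture at end of treatment; plasma cholesterol measured by automated procedure. Expressed as percent reduction versus simultaneous untreated control group; Student's t test.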

Rattus norvegicus [3] = assay: Increase in liver weight in Wistar rat at 533 umol/kg/day administered through diet for 4 days; assay type: ADME, organism-based; settings: in vivo, po, 96 h
Rattus norvegicus [4] = assay: Increase in cholesterol level in Wistar rat liver at 533 umol/kg/day administered through diet for 4 days; assay type: ADME, organism-based; settings: in vivo, po, 96 h
Rattus norvegicus [5] = assay: Increase in liver weight in Wistar rat at 441 umol/kg/day administered through diet for 4 days; assay type: ADME, organism-based; settings: in vivo, po, 96 h
Rattus norvegicus [6] = assay: Increase in cholesterol level in Wistar rat liver at 441 umol/kg/day administered through diet for 4 days; assay type: ADME, organism-based; settings: in vivo, po, 96 h
Rattus norvegicus [7] = assay: Hypolipidemic activity in Wistar rat assessed as reduction in plasma cholesterol level at 441 umol/kg/day administered through diet for 4 days; assay type: functional; settings: 96 h; outline: as §1
Rattus norvegicus [8] = assay: Hypolipidemic activity in Wistar rat assessed as reduction in plasma triglyceride level at 441 umol/kg/day administered through diet for 4 days; assay type: functional; settings: 96 h
Rattus norvegicus [9] = assay: Increase in liver weight in Wistar rat at 540 umol/kg/day administered through diet for 4 days; assay type: ADME, organism-based; settings: in vivo, po, 96 h
Rattus norvegicus [10] = assay: Increase in cholesterol level in Wistar rat liver at 540 umol/kg/day administered through diet for 4 days; assay type: ADME, organism-based; settings: in vivo, po, 96 h
Rattus norvegicus [11] = assay: Hypolipidemic activity in Wistar rat assessed as reduction in plasma cholesterol level at 540 umol/kg/day administered through diet for 4 days; assay type: functional; settings: 96 h; outline: as §1
Rattus norvegicus [12] = assay: Hypolipidemic activity in Wistar rat assessed as reduction in plasma triglyceride level at 540 umol/kg/day administered through diet for 4 days; assay type: functional; settings: 96 h
Rattus norvegicus [13] = assay: Hypolipidemic activity in Wistar rat assessed as reduction in plasma cholesterol level at 319 umol/kg/day administered through diet for 4 days; assay type: functional; settings: 96 h
Outline: (§2)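 Young male Wistar rats, 170-190 g at start, in groups of six, given compound mixed into Purina Lab Chow ad libitum for 4 or 10 days as stated. Daily dose was calculated from food consumption and body weight. Plasma was taken by cardiac puncture at the end and cholesterol measured by automated procedure. Results are % reduction versus a concurrent untreated control group, with Student's t test.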

Rattus norvegicus [14] = assay: Increase in liver weight in Wistar rat at 319 umol/kg/day administered through diet for 4 days; assay type: ADME, organism-based; settings: in vivo, po, 96 h
Rattus norvegicus [15] = assay: Increase in cholesterol level in Wistar rat liver at 319 umol/kg/day administered through diet for 4 days; assay type: ADME, organism-based; settings: in vivo, po, 96 h
Rattus norvegicus [16] = assay: Hypolipidemic activity in Wistar rat assessed as reduction in plasma triglyceride level at 319 umol/kg/day administered through diet for 4 days; assay type: functional; settings: 96 h
Outline: (§3)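 Young male Wistar rats, 170-190 g initial weight, six per group, fed drug mixed thoroughly into Purina Lab Chow ad libitum for the stated days; daily dose calculated from food consumption and body weight. Bled by cardiac puncture at end; plasma cholesterol and triglycerides by automated procedures, expressed as percent reduction versus simultaneous untreated controls; Student's t test.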

Rattus norvegicus [17] = assay: Increase in liver weight in Wistar rat at 362 umol/kg/day administered through diet for 4 days; assay type: ADME, organism-based; settings: in vivo, po, 96 h
Rattus norvegicus [18] = assay: Increase in cholesterol level in Wistar rat liver at 362 umol/kg/day administered through diet for 4 days; assay type: ADME, organism-based; settings: in vivo, po, 96 h
Rattus norvegicus [19] = assay: Increase in liver weight in Wistar rat at 766 umol/kg/day administered through diet for 10 days; assay type: ADME, organism-based; settings: in vivo, po, 240 h
Rattus norvegicus [20] = assay: Inhibition of fatty acid biosynthesis in meal fed Wistar rat liver assessed as sodium [1-14C]acetate incorporation at 188 mg/kg/day administered through diet for 7 days measured 1 hr after labeled acetate challenge by liquid scintillation spectrometry (reference value: 182 +/- 22 x 10^-3 dpm); assay type: functional
Rattus norvegicus [21] = assay: Increase in liver weight in Wistar rat at 304 umol/kg/day administered through diet for 10 days; assay type: ADME, organism-based; settings: in vivo, po, 240 h
Rattus norvegicus [22] = assay: Inhibition of cholesterol biosynthesis in Ad Lib fed Wistar rat liver assessed as sodium [1-14C]acetate incorporation at 261 mg/kg/day administered through diet for 7 days measured 1 hr after labeled acetate challenge by liquid scintillation spectrometry (reference value: 12.7 +/- 2.6 x 10^-3 dpm); assay type: functional
Rattus norvegicus [23] = assay: Hypolipidemic activity in Wistar rat assessed as reduction in plasma triglyceride level at 766 umol/kg/day administered through diet for 10 days; assay type: functional; settings: 240 h
Rattus norvegicus [24] = assay: Hypolipidemic activity in Wistar rat assessed as reduction in plasma cholesterol level at 119 umol/kg/day administered through diet for 10 days; assay type: functional; settings: 240 h; outline: as §2
Rattus norvegicus [25] = assay: Inhibition of fatty acid biosynthesis in Ad Lib fed Wistar rat liver assessed as sodium [1-14C]acetate incorporation at 261 mg/kg/day administered through diet for 7 days measured 1 hr after labeled acetate challenge by liquid scintillation spectrometry (reference value: 27.2 +/- 4.8 x 10^-3 dpm); assay type: functional
Rattus norvegicus [26] = assay: Increase in liver weight in Wistar rat at 1693 umol/kg/day administered through diet for 10 days; assay type: ADME, organism-based; settings: in vivo, po, 240 h
Rattus norvegicus [27] = assay: Hypolipidemic activity in Wistar rat assessed as reduction in plasma cholesterol level at 1693 umol/kg/day administered through diet for 10 days; assay type: functional; settings: 240 h; outline: as §2
Rattus norvegicus [28] = assay: Inhibition of cholesterol biosynthesis in meal fed Wistar rat liver assessed as sodium [1-14C]acetate incorporation at 188 mg/kg/day administered through diet for 7 days measured 1 hr after labeled acetate challenge by liquid scintillation spectrometry (reference value: 41.3 +/- 3.2 x 10^-3 dpm); assay type: functional
Rattus norvegicus [29] = assay: Hypolipidemic activity in Wistar rat assessed as reduction in plasma cholesterol level at 766 umol/kg/day administered through diet for 10 days; assay type: functional; settings: 240 h
Outline: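 Young male Wistar rats (initial weight 170-190 g), groups of six, fed compound mixed into Purina Lab Chow ad libitum for 4 or 10 days; daily dose calculated from food consumption and body weight. Bled by cardiac puncture; plasma cholesterol and triglycerides by automated procedures; percent reduction versus simultaneous untreated controls, Student's t test.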

Rattus norvegicus [30] = assay: Hypolipidemic activity in Wistar rat assessed as reduction in plasma cholesterol level at 304 umol/kg/day administered through diet for 10 days; assay type: functional; settings: 240 h; outline: as §2
Rattus norvegicus [31] = assay: Hypolipidemic activity in Wistar rat assessed as reduction in plasma triglyceride level at 304 umol/kg/day administered through diet for 10 days; assay type: functional; settings: 240 h; outline: as §3
Rattus norvegicus [32] = assay: Hypolipidemic activity in Wistar rat assessed as reduction in plasma triglyceride level at 1693 umol/kg/day administered through diet for 10 days; assay type: functional; settings: 240 h; outline: as §3
Rattus norvegicus [33] = assay: Increase in liver weight in Wistar rat at 119 umol/kg/day administered through diet for 10 days; assay type: ADME, organism-based; settings: in vivo, po, 240 h
Rattus norvegicus [34] = assay: Hypolipidemic activity in Wistar rat assessed as reduction in plasma triglyceride level at 119 umol/kg/day administered through diet for 10 days; assay type: functional; settings: 240 h; outline: as §3

Compound: CCCCCCCCCCCCOc1ccc(C(=O)O)o1
inhibition in vivo at 533 µmol/kg (Rattus norvegicus [1]): 79% | inhibition in vivo at 533 µmol/kg (Rattus norvegicus [2]): 38% | Activity (Rattus norvegicus [3]): 22% | Activity (Rattus norvegicus [4]): 0%

Compound: CCCCCCCCCCOc1ccc(C(=O)O)o1
Activity (Rattus norvegicus [9]): 1% | Activity (Rattus norvegicus [10]): 17% | inhibition in vivo at 540 µmol/kg (Rattus norvegicus [11]): 5% | inhibition in vivo at 540 µmol/kg (Rattus norvegicus [12]): 46%

Compound: CCOC(=O)C(C)(C)Oc1ccc(Cl)cc1 [CLOFIBRATE]
Activity (Rattus norvegicus [19]): 22% | Activity (Rattus norvegicus [20]): 205000 dpm | Activity (Rattus norvegicus [21]): 2% | Activity (Rattus norvegicus [22]): 4100 dpm | inhibition in vivo at 766 µmol/kg (Rattus norvegicus [23]): 66% | inhibition in vivo at 119 µmol/kg (Rattus norvegicus [24]): 9% | Activity (Rattus norvegicus [25]): 50000 dpm | Activity (Rattus norvegicus [26]): 50% | inhibition in vivo at 1693 µmol/kg (Rattus norvegicus [27]): 41% | Activity (Rattus norvegicus [28]): 43300 dpm | inhibition in vivo at 766 µmol/kg (Rattus norvegicus [29]): 36% | inhibition in vivo at 304 µmol/kg (Rattus norvegicus [30]): 18% | inhibition in vivo at 304 µmol/kg (Rattus norvegicus [31]): 48% | inhibition in vivo at 1693 µmol/kg (Rattus norvegicus [32]): 78% | Activity (Rattus norvegicus [33]): 0% | inhibition in vivo at 119 µmol/kg (Rattus norvegicus [34]): 30%

The next lines start with results.

Activity (Rattus norvegicus [5]): 4% | Activity (Rattus norvegicus [6]): 1%
Compound: CCCCCCCCCCCCCCOc1ccc(C(=O)O)s1
inhibition in vivo at 441 µmol/kg (Rattus norvegicus [7]): 54% | inhibition in vivo at 441 µmol/kg (Rattus norvegicus [8]): 83%

Activity (Rattus norvegicus [14]): 15% | Activity (Rattus norvegicus [15]): 3%
Compound: CCCCCCCCCCCCCOc1ccc(C(=O)O)o1
inhibition in vivo at 319 µmol/kg (Rattus norvegicus [13]): 31% | inhibition in vivo at 319 µmol/kg (Rattus norvegicus [16]): 6%

Activity (Rattus norvegicus [17]): 4% | Activity (Rattus norvegicus [18]): 0%
Compound: CCCCCCCCCCCCCCCCCCCCOc1ccc(C(=O)OC)cc1
